Test results from ChEMBL document CHEMBL2086367, “Novel oxysterols activate the Hedgehog pathway and induce osteogenesis” (Bioorg Med Chem Lett, 2012).
Active and inactive are the calls of the source. No cut-off for these calls is given here.

What was measured:
Sonic hedgehog protein = Sonic hedgehog protein (Mus musculus, UniProt Q62226); test: Activation of SHh in mouse Light2 cells assessed as induction of Gli-mediated luciferase activity after 24 hrs by reporter gene assay; format: cell-based
Sequence of Sonic hedgehog protein (Q62226 25-198 limits assumed): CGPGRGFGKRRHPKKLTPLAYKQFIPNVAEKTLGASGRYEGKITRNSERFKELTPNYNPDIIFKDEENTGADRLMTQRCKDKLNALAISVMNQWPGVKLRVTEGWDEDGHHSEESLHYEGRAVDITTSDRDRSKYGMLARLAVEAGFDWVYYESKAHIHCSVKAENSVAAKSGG
Outline: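 SHHLight2 cells (8×Gli response elements driving firefly luciferase; constitutive Renilla) seeded at 10,000 cells/well in DMEM/10% FCS. After 24 h, compound added in DMEM/0.5% FCS, triplicate wells. Firefly and Renilla luciferase read 24 h later; firefly divided by Renilla per well, expressed relative to DMSO-treated cells.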

C3H 10T1/2 = test: Osteogenetic activity in mouse C3H10T1/2 cells assessed as increase in osteocalcin expression at 3.3 uM after 10 days by RT-PCR analysis relative to control; format: functional
[1] = Metabolic stability in human liver microsomes assessed as compound remaining after 1 hr; format: ADME, Microsome; settings: read-out: Stability
[2] = Half life in human liver microsomes incubated up to 120 mins at pH 7.4; format: ADME, Microsome
[3] = Half life in human liver microsomes incubated up to 60 mins; format: ADME, Microsome
Outline: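 Pooled human liver microsomes with NADPH; sampling at 0, 15, 30, 45 and 60 min to derive intrinsic clearance half-life.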

Rattus norvegicus [4] = test: Osteogenetic activity in Sprague-Dawley rat assessed as increase in mechanical stability of the vertebral segments at 4 mg/kg measured after 8 weeks by manual palpation; format: functional, organism-based; design: dose 4 mg/kg
Outline: (§1)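 Sprague Dawley rats; compound in DMSO at 50 mg/mL, 40 µL loaded onto collagen sponge, held 1–2 h at room temperature, implanted bilaterally between L4 and L5 after decorticating transverse processes; 4 mg/kg. After 8 weeks, segment stability scored by manual palpation (n = 10/group, Kruskal-Wallis); formalin-fixed tissue scanned by microCT at 18 µm resolution for callus bone volume.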

Rattus norvegicus [5] = test: Osteogenetic activity in Sprague-Dawley rat assessed as increase in bone volume in callus at 4 mg/kg measured after 8 weeks by MicroCT analysis; format: functional, organism-based; design: dose 4 mg/kg; outline: as §1

EC50 (Sonic hedgehog protein) | remaining at 1 h [1] | SMILES | fold change (FC) (C3H 10T1/2) | also measured
> 5000 nM | – | C[C@]12CC[C@H](O)C[C@@H]1[C@@H](O)C[C@@H]1[C@@H]2CC[C@@]2(C)[C@H]1CC[C@@H]2[C@@](C)(O)CCCc1ccncc1 | 2 | –
1200 nM | – | C[C@]12CC[C@H](O)C[C@@H]1[C@@H](O)C[C@@H]1[C@@H]2CC[C@@]2(C)[C@H]1CC[C@@H]2[C@@](C)(O)CCCc1cccnc1 | – | –
800 nM | 100% | [2H]C([2H])(CC(C)C)C([2H])([2H])[C@](C)(O)[C@H]1CC[C@H]2[C@@H]3C[C@H](O)[C@H]4C[C@@H](O)CC[C@]4(C)[C@H]3CC[C@@]21C | 17 | half-life [2]: > 120 min
> 10000 nM | 69% | CCCCCC[C@@](O)(c1ccccc1)[C@H]1CC[C@H]2[C@@H]3C[C@H](O)[C@H]4C[C@@H](O)CC[C@]4(C)[C@H]3CC[C@@]21C | – | –
3100 nM | 35% | COCCCC[C@](C)(O)[C@H]1CC[C@H]2[C@@H]3C[C@H](O)[C@H]4C[C@@H](O)CC[C@]4(C)[C@H]3CC[C@@]21C | 3 | –
2900 nM | 9% | CCCCCC[C@@](O)(CC)[C@H]1CC[C@H]2[C@@H]3C[C@H](O)[C@H]4C[C@@H](O)CC[C@]4(C)[C@H]3CC[C@]12C | – | –
800 nM | 3% | CC(C)CCC[C@](C)(O)[C@H]1CC[C@H]2[C@@H]3C[C@H](O)[C@H]4C[C@@H](O)CC[C@]4(C)[C@H]3CC[C@@]21C | 15 | half-life [3]: 4 min; Activity (Rattus norvegicus [4]): inactive; Activity (Rattus norvegicus [4]; tested as the 2H-labelled form): inactive; Activity (Rattus norvegicus [5]): Active; Activity (Rattus norvegicus [5]; tested as the 2H-labelled form): Active
1000 nM | – | [2H][C@@H](CC(C)C)[C@H]([2H])[C@](C)(O)[C@H]1CC[C@H]2[C@@H]3C[C@H](O)[C@H]4C[C@@H](O)CC[C@]4(C)[C@H]3CC[C@]12C | – | half-life [2]: > 120 min
500 nM | – | CCCCCCC[C@](C)(O)[C@H]1CC[C@H]2[C@@H]3C[C@H](O)[C@H]4C[C@@H](O)CC[C@]4(C)[C@H]3CC[C@@]21C | 17 | –
6600 nM | – | CCCCC[C@](C)(O)[C@H]1CC[C@H]2[C@@H]3C[C@H](O)[C@H]4C[C@@H](O)CC[C@]4(C)[C@H]3CC[C@@]21C | 4 | –
1100 nM | – | [2H][C@H](CC(C)C)[C@@H]([2H])[C@](C)(O)[C@H]1CC[C@H]2[C@@H]3C[C@H](O)[C@H]4C[C@@H](O)CC[C@]4(C)[C@H]3CC[C@]12C | – | half-life [3]: 5 min
> 10000 nM | – | CC(C)CCC[C@@](C)(O)[C@H]1CC[C@H]2[C@@H]3C[C@H](O)[C@H]4C[C@@H](O)CC[C@]4(C)[C@H]3CC[C@@]21C | – | –

SMILES | EC50 (Sonic hedgehog protein) | remaining at 1 h [1] | fold change (FC) (C3H 10T1/2) | also measured
[2H]C([2H])(CCCC)C([2H])([2H])[C@](C)(O)[C@H]1CC[C@H]2[C@@H]3C[C@H](O)[C@H]4C[C@@H](O)CC[C@]4(C)[C@H]3CC[C@@]21C | 300 nM | 100% | 35 | –
C[C@]12CC[C@H](O)C[C@@H]1[C@@H](O)C[C@@H]1[C@@H]2CC[C@@]2(C)[C@H]1CC[C@@H]2[C@@](C)(O)CCCc1ccccc1 | 2500 nM | 1% | 2 | –
CCCCCC[C@](C)(O)[C@H]1CC[C@H]2[C@@H]3C[C@H](O)[C@H]4C[C@@H](O)CC[C@]4(C)[C@H]3CC[C@@]21C | 400 nM | 2% | 36 | Activity (Rattus norvegicus [4]): inactive; Activity (Rattus norvegicus [5]): Active
